# Experimental data collected from several papers.
# Lines come from different studies, so protocols differ.
# Target: Tyrosine-protein kinase Blk (BLK, Homo sapiens, UniProt P51451)
Structure (SMILES),assay,setting,measurement,value
CN1CC(Oc2cnc(C#N)cc2-c2ccn3nc(NC(=O)C4CC4)cc3c2)C1,"enzyme activity, inhibitor",1 µM,inhibition,28%
O=C(O)[C@H]1[C@H](Cn2nnc3ccccc3c2=O)CC[C@@H]1C(=O)c1ccc(OCCC2CCOCC2)cc1,"cell-free assay, competition with immobilised ligand",1 µM,remaining binding,100%
Nc1nc(Nc2ccc(S(N)(=O)=O)cc2)nn1C(=O)c1c(F)cccc1F,cell-free assay,0.5 µM,remaining signal,90.1%
CCOCCn1cc(C(=O)Nc2ccc(-n3nc(-c4cccnc4)cc3C(F)(F)F)cn2)ccc1=O,"cell-free assay, competition with immobilised ligand",1 µM,remaining binding,89%
COc1cc2ncnc(Nc3ccc(Oc4ccccc4)c(C)c3C)c2cc1OC,"enzyme activity, inhibitor",1 µM,inhibition,71%
CNC(=O)c1cc2c(Oc3ccc(NC(=O)C4(C(=O)Nc5ccc(F)cc5)CC4)cc3)ccnc2cc1OC,"enzyme activity, inhibitor, radiometric",1 µM,inhibition,94%
O=C(Nc1cnn(-c2csc(C(=O)NC3COC3)c2)c1)Nc1c(F)cccc1Cl,"enzyme activity, inhibitor",5 µM,remaining activity,96.1%
Nc1c(C(=O)NCc2ccc(C(=O)NCCCC3CCCCC3)cc2)cnn1-c1ccccc1,"cell-free assay, competition with immobilised ligand",0.1 µM,remaining binding,81%
Nc1ncnc2occ(-c3ccc(NC(=O)Nc4cc(C(F)(F)F)ccc4F)cc3)c12,cell-free assay,20 µM,remaining signal,0.45%
N#CCCc1ccc2c(c1)-c1[nH]c3ccc([N+](=O)[O-])cc3c1CC(=O)N2,cell-free assay,0.5 µM,remaining signal,78.8%
Cc1ccc(C(=O)NCc2ccsc2)cc1C#Cc1cn(C(C)C)c2ncnc(N)c12,"enzyme activity, inhibitor",1 µM,activity vs control,4%
CC(C)(C)c1nc2c(s1)c1nc(N)ncc1c1ccc(NS(=O)(=O)c3c(F)cccc3F)c(F)c12,"enzyme activity, inhibitor, radiometric",1 µM,remaining activity,52%
CC(C)CC(=O)N1CCc2nc(-c3ccc(Br)cc3)nc(N(C)Cc3ccccc3)c2C1,"cell-free assay, competition with immobilised ligand",0.1 µM,remaining binding,84%
COc1cc(Cl)c(C(=O)N[C@@H](CN[C@H]2CC[C@@H](N)CC2)Cc2ccc(C#N)cc2)cc1-c1ccc(CN[C@H](C)c2ccc(C)cc2)o1,"enzyme activity, inhibitor",1 µM,remaining activity,80%
O=C1Nc2ccc(Cl)cc2C1=Cc1cc(Cl)c(O)c(Cl)c1,cell-free assay,0.5 µM,remaining signal,102%
C=CC(=O)Nc1cc(Nc2nccc(Nc3cc(Cl)c(F)cc3C(C)(C)O)n2)c(OC)cc1N1CC[C@@H](N(C)C)C1,"enzyme activity, inhibitor",1 µM,inhibition,90%
Cc1nccc(COC(=O)N2C[C@@H]3[C@@H](CNC(=O)c4ccc5[nH]nnc5c4)[C@@H]3C2)n1,"cell-free assay, competition with immobilised ligand",1 µM,remaining binding,93%
Cc1cc(NC(=O)c2cccc3cc(-c4cccc5[nH]nc(N)c45)ccc23)ccc1F,"enzyme activity, inhibitor",0.1 µM,activity vs control,114%
